Screening data deposited in PubChem BioAssay by several laboratories.
Only some compounds are listed: those with a hit (about 2.7% of all), similar ones and a draw of the others.
bovine MsrA act: activators of bovine methionine sulfoxide reductase A | AID 602163 | purified bovine MsrA, absorbance read-out | activation, % at 10.6 µM | 360,000 compounds, 0.3% hits; in the data active means activation above about 7.5%;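 further: 0% = vehicle and 100% = reference activator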
MsrA inh: inhibits bovine methionine sulfoxide reductase A; inhibition, % at 15.5 µM; 360,000 compounds, 0.75% hits; purified bovine MsrA, absorbance read-out;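 further: 0% = vehicle wells with enzyme and 100% = reference inhibitor wells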
ARFGAP1 inhibitor: inhibitors of rat ARFGAP1 | 360,000 compounds, 0.26% hits | Arfgap1-stimulated ARF1 GTP hydrolysis, GDP FP detection | inhibition, % at 16.5 µM | Q62848;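 active means inhibition above a per-plate limit, mean inhibition of low control wells plus 3 SD, cut at about 25% in these data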;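 further: 0% = DMSO wells with enzyme and 100% = wells lacking Arfgap1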
Target sequence (Q62848 1-136 limits assumed): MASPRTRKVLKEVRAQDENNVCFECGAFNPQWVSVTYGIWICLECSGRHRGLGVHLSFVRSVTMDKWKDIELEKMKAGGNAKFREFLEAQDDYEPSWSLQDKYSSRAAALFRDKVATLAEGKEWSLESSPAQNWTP
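Replicates: Single well per compound | Assay system: Truncated rat Arfgap1 GAP domain | Control set: No-Arfgap1 wells (100%) versus DMSO full-reaction wells (0%) | Times: Enzyme reaction 120 min at 25 °C after 20 min preincubation | Reagent: Human ARF1(Δ1-17)-GTP substrate | Measured by: Tracer-displacement fluorescence polarization with EDTA stop, 620/688 nm | Measure: Percent inhibition of Arfgap1-stimulated GTP hydrolysis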
Rev-erbA mod: modulators of human Rev-erb alpha DNA binding; P20393; Rev-erbα–FITC-DNA binding, fluorescence polarization, 90 min; activity, % at 10 µM; 370,000 compounds, 0.79% hits;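 active means activity above about 14%, limit read from the data; passing the limit was not always enough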;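 further: 0% = DMSO wells with 35 nM protein and 100% = DMSO wells with 750 nM protein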
ASAP1 GAP inh: blocks human ASAP1-stimulated Arf1 GTP hydrolysis | 360,000 compounds, 0.19% hits | inhibition, % at 16.5 µM | GDP FP detection; in the data active means inhibition above about 25%;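 further: 0% = vehicle with enzyme and substrate and 100% = no enzyme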
Target sequence (Q9ULH1 325-724 limits assumed): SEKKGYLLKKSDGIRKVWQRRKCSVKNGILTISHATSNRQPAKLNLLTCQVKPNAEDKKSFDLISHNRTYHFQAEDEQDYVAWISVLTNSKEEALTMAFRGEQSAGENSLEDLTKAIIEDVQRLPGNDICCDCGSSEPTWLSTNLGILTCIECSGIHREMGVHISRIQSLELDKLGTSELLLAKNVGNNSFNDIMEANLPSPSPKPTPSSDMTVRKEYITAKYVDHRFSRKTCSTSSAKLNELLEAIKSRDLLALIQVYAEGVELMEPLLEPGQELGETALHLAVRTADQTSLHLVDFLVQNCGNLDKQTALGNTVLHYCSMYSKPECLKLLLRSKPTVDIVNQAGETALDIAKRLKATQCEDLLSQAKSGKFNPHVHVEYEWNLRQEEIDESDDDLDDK
HGIII-sPLA2 inh: Inhibits HGIII-sPLA2 liposome hydrolysis, primary screen. Q9NZ20. inhibition, % at 12.2 µM. AID 743126. QFRET BODIPY PC-A2 liposome hydrolysis, fluorescence. 370,000 compounds, 0.56% hits;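 active means inhibition above mean plus 3 SD of compounds lying within the high and low control bounds, cut at about 19% in these data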;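 further: 0% = median of test compound wells and 100% = no enzyme DMSO wells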
MsrA inh confirm: bovine MsrA inhibition, confirmed; inhibition, % at 15.5 µM; shares compounds with MsrA inh; 2,300 compounds, 41% hits; AID 651822; purified bovine MsrA, absorbance read-out;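 further: coupled to thioredoxin reductase with NADPH and selenocystamine and DMSO as substrate; 0% = vehicle only and 100% = full effect of reference inhibitor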
* = called active by the depositor; . = not tested or not shown. Unless noted, no stated cut-off is given here; in the data, active means inhibition above about 4.5%; inactive means the rest.

SMILES	bovine MsrA act	MsrA inh	ARFGAP1 inhibitor	Rev-erbA mod	ASAP1 GAP inh	HGIII-sPLA2 inh	MsrA inh confirm
COCCNC(=O)/C(C#N)=C/c1ccc(C)o1	-15	6.8*	11	-1	6	5	3
CCS(=O)(=O)Nc1ccc(C2=NN(C(=O)c3ccco3)C(c3ccco3)C2)cc1 (stereo not drawn)	0	5.1*	1	-4	24	1	3
O=C(O)COc1ccccc1C(Nc1cccnc1)c1cc(Cl)c2cccnc2c1O (stereo not drawn)	-7	.	.	.	.	.	.
FC(F)(F)c1cc(CNC2CCC23CCC(c2ccccc2)CC3)ccc1Cl (stereo not drawn)	.	.	.	-4	.	6	.
Cc1cc(C(=O)CN2C(=O)C(=O)N(Cc3ccccc3)C2=O)c(C)n1-c1ccccc1F	1	2	-7	0	7	-4	.
O=C(Nc1ccccc1)/C(=C/c1ccccc1)NC(=O)c1ccco1	-5	-1	5	-2	-6	-1	.
COC(=O)[C@]12C[C@H](CC(=O)N3CCOCC3)C(=O)N(CCc3ccc(OC)c(OC)c3)C1=C[C@H](C1CCCC1)O[C@@H]2C	.	.	.	6	.	5	.
O=C(O)CCCC(=O)Nc1ccc(N=Nc2ccccc2)cc1	0	6.6*	1	-4	13	0	3
COc1ccc(/C=C(/NC(=O)c2ccccc2)C(=O)N/N=C/c2ccncc2)cc1	-3	6.0*	-2	1	3	4	4.9*
Cc1ccc(C(=O)N/N=C\c2ccc[nH]2)cn1	-3	6.6*	3	3	-5	11	4
COc1ccc(-c2cc(=O)oc3cc(OCC(=O)NCC4CCC(C(=O)O)CC4)ccc23)cc1 (stereo not drawn)	4	4.9*	9	-2	-5	4	3
COc1ccc(N=Cc2ccc(N(CCC#N)CCC#N)cc2)cc1	-6	4.9*	12	0	-8	4	4.9*
O=C1/C(=C/c2ccccc2)CCc2ccc(Cl)nc21	-4	3	-3	-5	-5	11	.
Cc1ccc(C)c(/C(O)=C2\C(=O)C(=O)N(CCCN3CCOCC3)C2c2cccnc2)c1 (stereo not drawn)	-5	16*	-3	3	0	2	0
C[C@@H](CO)N(Cc1cn(Cc2ccccc2)nn1)S(=O)(=O)c1ccccc1Br	.	.	.	-1	.	6	.
O=C(C1=C(O)C(=O)N(CCCn2ccnc2)C1c1cccc(Br)c1)c1ccco1 (stereo not drawn)	-6	13*	9	-3	8	-10	7.8*
C/C(=C/c1nc(N)n(Cc2ccccc2)c1Cc1ccccc1)Cn1[nH]c(=O)n(-c2ccccc2)c1=O	.	.	.	0	.	10	.
COCCn1c(SCC(=O)Nc2ccc3c(c2)OCCO3)nc2c(c1=O)SC(C)C2 (stereo not drawn)	-11	5.2*	5	3	3	12	2
CCOC(=O)C1CCN(C(=O)c2c(C)oc3c2C(=O)c2ccccc2C3=O)CC1	2	9.3*	2	11	-6	1	14*
COCCNC(=O)C1(C)CCCN(C(=O)COc2ccccc2)C1 (stereo not drawn)	-6	-1	8	-6	-20	-4	.
Cc1c(C(=O)Nc2c(F)cccc2F)sc2ncnc(N3CCN(c4ccccc4)CC3)c12	-3	1	-1	4	-4	-8	.
NS(=O)(=O)c1ccc(N/N=C/c2ccc(C(=O)O)cc2)c([N+](=O)[O-])c1	-6	5.1*	12	16	-1	4	4.9*
Cc1ccc(CN2CCCCC(NC(=O)c3ccc(F)cc3)C2=O)cc1 (stereo not drawn)	.	.	.	4	.	1	.
Cc1ccc(C(=O)OCC(=O)c2ccccc2)cc1	-2	0	14	-8	-6	-6	.
CC(=O)Nc1cc2c(cc1[N+](=O)[O-])-c1ccc(F)cc1C2	-1	1	-16	-3	-4	-8	.
SMILES	bovine MsrA act	MsrA inh	ARFGAP1 inhibitor	Rev-erbA mod	ASAP1 GAP inh	HGIII-sPLA2 inh	MsrA inh confirm
Cc1ccc(C(=O)N/N=C/c2ccc3c(c2)OCO3)o1	-7	5.8*	5	-1	-2	6	5.7*
O=C(OCCN1C(=O)c2ccccc2C1=O)c1cc(S(=O)(=O)N2CCOCC2)ccc1Cl	-2	-1	7	-4	-9	-4	.
Cc1ccc(S(=O)(=O)n2ccc(-c3c(-c4ccc(F)cc4)noc3C)n2)cc1	.	.	.	1	.	-6	.
COCCn1c(-c2ccccc2)nc(=S)c2c1CC(C)(C)OC2	-3	3	0	2	-2	3	.
Cc1ccc(NC(=O)NNC(=O)CSC2CCc3ccccc32)c(C)c1 (stereo not drawn)	.	1	1	4	7	-35	.
CCOc1cc(/C=C2/NC(=O)N(CC(=O)OC)C2=O)ccc1O	-5	7.4*	-13	-1	-1	1	5.8*
O=C(N/N=C/c1ccc2c(c1)OCO2)c1ccc(NS(=O)(=O)c2cccs2)cc1	-8	5.7*	2	6	5	-13	7.5*
Cc1ccc(C(=O)N=c2sccn2C)cc1C	4	2	-1	-2	7	-4	.
Cc1cccn2c(=O)nc(SCC(=O)N3CC(C)OC(C)C3)nc12 (stereo not drawn)	-5	5.5*	8	-5	8	-1	2
COC(=O)C(CCSC)NC(=O)c1cc2c(n(-c3ccc(C)cc3)c1=O)CCCC2=O (stereo not drawn)	-10	5.5*	-9	2	11	-8	0
N[C@@H](CC(=O)N1CCn2c(nnc2C(F)(F)F)C1)Cc1cc(F)c(F)cc1F	.	.	.	-3	.	.	.
COc1ccc2cc3cc(C(=O)NCCCN4CCOCC4)oc3nc2c1	-7	6.6*	10	5	-18	10	4
O=C(N/N=C/c1ccc([N+](=O)[O-])cc1)c1ccc(NS(=O)(=O)c2cccs2)cc1	-4	5.4*	-5	1	-1	-11	6.3*
COC(=O)c1ccc(CSc2ncnc3ccccc23)o1	2	1	-1	-1	-5	-3	.
N#CN1CCC(NS(=O)(=O)c2cccc(C(F)(F)F)c2)CC1	.	.	.	6	.	-1	.
COc1cc(/C=N/NC(=O)c2cccc(C(=O)N/N=C/c3ccc(O)c(OC)c3)n2)ccc1O	-3	6.6*	4	-18	6	-11	3
COCCNS(=O)(=O)c1ccc2c3c(cccc13)C(=O)N2C	4	3	1	-5	-7	4	.
C/C(CC(C)C)=N/Nc1ccc([N+](=O)[O-])cc1[N+](=O)[O-]	-5	11*	13	9	0	-3	12*
COC(=O)CSc1nnc(-c2ccc(NS(=O)(=O)c3ccc(Cl)s3)cc2)o1	.	.	.	1	.	-30	.
COc1ccc(NC(=O)/C(=C\c2ccc(OC)c(OC)c2)NC(=O)c2ccco2)cc1	-6	5.0*	4	5	-8	11	4.8*
O=C(N/N=C/c1ccc(Br)s1)c1ccccn1	-2	6.0*	9	1	-6	-2	7.0*
